Data reported in article PMC3513709 (The Biochemical journal, 2012).
Substitutions are numbered along the chain they refer to. Blank lines part the entries; values can stand above or below the molecule they belong to.

Assays:
[1] = target: hCHT (human chitotriosidase) (Homo sapiens, UniProt Q13231); assay: Chitinase activity assay, steady-state kinetics; type: biochemical
In short: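 Human chitotriosidase at 2 nM final with fluorigenic 4MU-(GlcNAc)3 in 0.2 M Na2HPO4/0.1 M citric acid pH 5.5, incubated 60 min at 37°C. Quenched with 3 M glycine/NaOH pH 10; 4MU product read at ex 360/em 460 nm. Reactions run in triplicate, with no-enzyme readings subtracted. Km and kcat from steady-state fit, means ± S.E.M. of three independent experiments.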

[2] = target: T1, YKL-39 S143D/I145E active mutant (Homo sapiens, UniProt Q15782, I145E/S143D); assay: Chitinase activity assay, steady-state kinetics and inhibition; type: biochemical
T1 sequence (Q15782 27-390 S143D/I145E): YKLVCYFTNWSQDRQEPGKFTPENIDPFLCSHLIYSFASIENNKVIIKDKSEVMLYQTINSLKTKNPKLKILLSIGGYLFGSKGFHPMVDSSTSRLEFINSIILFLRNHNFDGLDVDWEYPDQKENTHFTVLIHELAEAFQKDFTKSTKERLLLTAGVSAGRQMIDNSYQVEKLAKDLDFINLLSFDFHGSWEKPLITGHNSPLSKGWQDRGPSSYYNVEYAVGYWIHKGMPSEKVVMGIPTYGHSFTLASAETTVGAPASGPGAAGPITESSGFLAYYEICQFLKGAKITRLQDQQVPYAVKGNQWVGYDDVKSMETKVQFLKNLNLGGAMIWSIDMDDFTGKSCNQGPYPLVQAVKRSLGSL
In short: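 S143D/I145E mutant was secreted from methanol-induced Pichia pastoris GS115 and purified by CM-Sepharose and size exclusion. 20 nM enzyme with 4MU-(GlcNAc)3 in 0.2 M Na2HPO4/0.1 M citric acid pH 5.5, 60 min at 37°C. Quenched with 3 M glycine/NaOH pH 10; read at ex 360/em 460 nm. Triplicates, no-enzyme blank subtracted. Kinetic parameters from curve fit over three independent experiments; Ki by non-linear regression.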

[3] = target: T2, YKL-39 (Homo sapiens, UniProt Q15782); assay: Glycan array screen; type: binding; conditions: AlexaFluor 488-labelled YKL-39, array of 264 glycans
T2 sequence (Q15782 27-390): T1 sequence (Q15782 27-390 S143D/I145E) with D117S, E119I
In short: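 Amino-linked natural and synthetic glycans were printed on modified glass slides, six replicates each. Dye-labelled protein was applied for 1 h at room temperature. Slides were spun dry and scanned at ex 495/em 520 nm. Means ± S.D. of four observations.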

[4] = tested on: hAMCase; conditions: cited from earlier work

Chain of hCHT (human chitotriosidase) (Q13231 22-466): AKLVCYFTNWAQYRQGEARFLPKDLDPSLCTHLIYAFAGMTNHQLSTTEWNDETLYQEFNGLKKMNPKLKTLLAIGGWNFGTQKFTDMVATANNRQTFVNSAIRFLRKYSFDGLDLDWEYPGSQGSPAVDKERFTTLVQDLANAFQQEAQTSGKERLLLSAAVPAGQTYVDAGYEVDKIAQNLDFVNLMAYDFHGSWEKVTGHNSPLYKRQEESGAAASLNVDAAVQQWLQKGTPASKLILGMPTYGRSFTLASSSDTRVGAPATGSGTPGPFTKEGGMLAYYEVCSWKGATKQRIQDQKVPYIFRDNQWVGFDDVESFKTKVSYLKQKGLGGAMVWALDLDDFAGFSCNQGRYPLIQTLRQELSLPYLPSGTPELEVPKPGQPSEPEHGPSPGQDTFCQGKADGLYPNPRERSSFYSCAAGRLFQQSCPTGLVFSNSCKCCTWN

Molecule: CC(=O)N[C@H]1[C@H](Oc2ccc3c(C)cc(=O)oc3c2)O[C@H](CO)[C@@H](O[C@@H]2O[C@H](CO)[C@@H](O[C@@H]3O[C@H](CO)[C@@H](O)[C@H](O)[C@H]3NC(C)=O)[C@H](O)[C@H]2NC(C)=O)[C@@H]1O [4MU-(GlcNAc)3, 4-methylumbelliferyl-β-D-N,N′,N′’-triacetylchitotriose]
kcat ([1]; fluorigenic pseudosubstrate, pH 5.5, 37°C): 15.7 ± 0.3 s⁻¹
Km ([1]; read-out: Michaelis constant (Km), fluorigenic pseudosubstrate, pH 5.5, 37°C): 53 ± 3 µM
kcat ([2]; YKL-39 S143D/I145E, fluorigenic pseudosubstrate, pH 5.5, 37°C): 0.02 ± 0.0002 s⁻¹
Km ([2]; read-out: Michaelis constant (Km), YKL-39 S143D/I145E, fluorigenic pseudosubstrate, pH 5.5, 37°C): 9 ± 1 µM

Molecule: Cn1cnc2c1c(=O)n(CCCn1c(=O)c3[nH]cnc3n(C)c1=O)c(=O)n2C [bisdionin F]
activity against hAMCase [4]: submicromolar
selectivity for hAMCase over hCHT [4]: selectivity over hCHT

Further lines, results first:

binding to YKL-39 in glycan array (relative fluorescence) [3]: strongest binders
Molecule: CC(=O)N[C@H]1[C@H](O[C@H]2[C@H](O)[C@@H](NC(C)=O)[C@H](O[C@H]3[C@H](O)[C@@H](NC(C)=O)C(O)O[C@@H]3CO)O[C@@H]2CO)O[C@H](CO)[C@@H](O[C@@H]2O[C@H](CO)[C@@H](O[C@@H]3O[C@H](CO)[C@@H](O[C@@H]4O[C@H](CO)[C@@H](O)[C@H](O)[C@H]4NC(C)=O)[C@H](O)[C@H]3NC(C)=O)[C@H](O)[C@H]2NC(C)=O)[C@@H]1O (stereo partly drawn) [(GlcNAc)6, chitohexaose]

Ki [2]: 120 ± 2 µM
Molecule: CCc1nc2c([nH]1)c(=O)n(CCCn1c(=O)c3c(ncn3C)n(C)c1=O)c(=O)n2C [bisdionin G, 1-{3-[3,7-dimethyl-2,6-dioxo-2,3-dihydro-6H-purin-1(7H)-yl]propyl}-8-ethyl-3-methyl-1H-purine-2,6(3H, 7H)-dione]

binding to YKL-39 in glycan array (relative fluorescence) [3]: strongest binders
Molecule: (GlcNAc)5
